Converted amounts (≈) assume the structure as drawn.
Experiments:
Escherichia coli = assay: Antibacterial activity against Escherichia coli K-12 at 37 degC after 24 hrs by filter paper disk method; assay type: functional; details: for MIC: Escherichia coli, K-12, 24 h
Summary of the method: (§1)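 Compounds were taken from a 1 mg/ml DMSO stock and serially diluted two-fold over a 300 to 18.75 range, then loaded onto sterile 8 mm paper discs. Bacteria were grown overnight in nutrient broth at 37 °C, pelleted, and resuspended in sterile NSS to 10⁵ cfu/ml. About 0.1 ml was spread on NA plates. Plates were incubated 24 h at 37 °C with a solvent control disc, and inhibition zone diameter was read in mm.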

Penicillium sp. = assay: Antifungal activity against Penicillium sp. at 28 degC after 72 hrs; assay type: functional; details: for MIC: Penicillium sp., 72 h
Summary of the method: (§2)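 Filamentous fungi were kept on SDA at 28 °C. Spores from 7-day cultures were suspended in sterile normal saline to about 10⁵ cfu/ml, and about 0.1 ml was spread on SDA plates. Compounds were serially diluted two-fold in DMSO and impregnated on 8 mm discs, with a solvent control disc on each plate. Plates were held at 28 °C for 72 h or more, and inhibition zone diameter was read in mm.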

Salmonella typhimurium = assay: Antibacterial activity against Salmonella Typhimurium MTCC 98 at 37 degC after 24 hrs by filter paper disk method; assay type: functional, Salmonella enterica subsp. enterica serovar Typhimurium; details: for MIC: Salmonella enterica, MTCC 98, 24 h; summary of the method: as §1
Bacillus subtilis = assay: Antibacterial activity against Bacillus subtilis ATCC 6051 at 37 degC after 24 hrs by filter paper disk method; assay type: functional; details: for MIC: Bacillus subtilis, ATCC 6051, 24 h; summary of the method: as §1
Aspergillus niger = assay: Antifungal activity against Aspergillus niger at 28 degC after 72 hrs; assay type: functional; details: for MIC: Aspergillus niger, 72 h; summary of the method: as §2
Candida albicans = assay: Antifungal activity against Candida albicans IOA-109 at 37 degC after 18 to 48 hrs; assay type: functional; details: for MIC: Candida albicans, IOA-109
Helminthosporium = assay: Antifungal activity against Helminthosporium oryzae 2537 ICAR at 28 degC after 72 hrs; assay type: functional; details: for MIC: Helminthosporium, 72 h; summary of the method: as §2
Staphylococcus aureus = assay: Antibacterial activity against Staphylococcus aureus MSSA 22 at 37 degC after 24 hrs by filter paper disk method; assay type: functional; details: for MIC: Staphylococcus aureus, MSSA 22, 24 h; summary of the method: as §1
Trichoderma viride = assay: Antifungal activity against Trichoderma viride at 28 degC after 72 hrs; assay type: functional; details: for MIC: Trichoderma viride, 72 h; summary of the method: as §2

| Compound | diameter of the inhibition zone (DIZ) (Escherichia coli) [mm] | MIC (Escherichia coli) [µg/mL] | diameter of the inhibition zone (DIZ) (Penicillium sp.) [mm] | MIC (Penicillium sp.) [µg/mL] | diameter of the inhibition zone (DIZ) (Salmonella typhimurium) [mm] | MIC (Salmonella typhimurium) [µg/mL] | diameter of the inhibition zone (DIZ) (Bacillus subtilis) [mm] | MIC (Bacillus subtilis) [µg/mL] | diameter of the inhibition zone (DIZ) (Aspergillus niger) [mm] | MIC (Aspergillus niger) [µg/mL] | diameter of the inhibition zone (DIZ) (Candida albicans) [mm] | MIC (Candida albicans) [µg/mL] | diameter of the inhibition zone (DIZ) (Helminthosporium) [mm] | MIC (Helminthosporium) [µg/mL] | diameter of the inhibition zone (DIZ) (Staphylococcus aureus) [mm] | MIC (Staphylococcus aureus) [µg/mL] | diameter of the inhibition zone (DIZ) (Trichoderma viride) [mm] | MIC (Trichoderma viride) [µg/mL] |
| --- | --- | --- | --- | --- | --- | --- | --- | --- | --- | --- | --- | --- | --- | --- | --- | --- | --- | --- |
| CCCCC/C=C\CC[C@H](O)CCCCCCCc1nc2ccccc2[nH]1 | 17 | 150 (≈ 405 µM) | 17 | 75 (≈ 202 µM) | 12 | 75 (≈ 202 µM) | 19 | 75 (≈ 202 µM) | 14 | 150 (≈ 405 µM) | 18 | 75 (≈ 202 µM) | 11 | 150 (≈ 405 µM) | 19 | 150 (≈ 405 µM) | 8 | 75 (≈ 202 µM) |
| C=CCCCCCCCCc1ncc[nH]1 | 15 | 150 (≈ 727 µM) | 16 | 150 (≈ 727 µM) | 14 | 74 (≈ 359 µM) | 22 | 37.5 (≈ 182 µM) | 11 | 150 (≈ 727 µM) | 19 | 75 (≈ 363 µM) | 12 | 150 (≈ 727 µM) | 16 | 150 (≈ 727 µM) | 6 | 75 (≈ 363 µM) |
| CCCCCC[C@@H](O)C/C=C\CCCCCCCc1nc2ccccc2[nH]1 | 17 | 150 (≈ 405 µM) | 19 | 75 (≈ 202 µM) | 12 | 75 (≈ 202 µM) | 21 | 75 (≈ 202 µM) | 16 | 150 (≈ 405 µM) | 19 | 75 (≈ 202 µM) | 13 | 150 (≈ 405 µM) | 19 | 150 (≈ 405 µM) | 8 | 75 (≈ 202 µM) |
| C=CCCCCCCCCc1nc2ccccc2[nH]1 | 18 | 150 (≈ 585 µM) | 18 | 75 (≈ 293 µM) | 16 | 75 (≈ 293 µM) | 22 | 75 (≈ 293 µM) | 14 | 150 (≈ 585 µM) | 19 | 75 (≈ 293 µM) | 13 | 150 (≈ 585 µM) | 20 | 150 (≈ 585 µM) | 7 | 75 (≈ 293 µM) |
| C=CCCCCCCCCc1nc2cc(Cl)ccc2[nH]1 | 20 | 75 (≈ 258 µM) | 19 | 37.5 (≈ 129 µM) | 14 | 37.5 (≈ 129 µM) | 19 | 75 (≈ 258 µM) | 15 | 37.5 (≈ 129 µM) | 18 | 37.5 (≈ 129 µM) | 15 | 75 (≈ 258 µM) | 22 | 37.5 (≈ 129 µM) | 10 | 37.5 (≈ 129 µM) |
| CCCCCCCC/C=C/CCCCCCCc1nc2c([nH]1)CCCC2 | 17 | 150 (≈ 418 µM) | 17 | 75 (≈ 209 µM) | 10 | 75 (≈ 209 µM) | 19 | 75 (≈ 209 µM) | 13 | 37.5 (≈ 105 µM) | 18 | 75 (≈ 209 µM) | 12 | 150 (≈ 418 µM) | 16 | 75 (≈ 209 µM) | 6 | 37.5 (≈ 105 µM) |
| CCCCC/C=C\CC[C@H](O)CCCCCCCc1nc2c([nH]1)CCCC2 | 16 | 150 (≈ 400 µM) | 17 | 75 (≈ 200 µM) | 13 | 75 (≈ 200 µM) | 23 | 75 (≈ 200 µM) | 12 | 37.5 (≈ 100 µM) | 19 | 75 (≈ 200 µM) | 11 | 150 (≈ 400 µM) | 16 | 75 (≈ 200 µM) | 8 | 37.5 (≈ 100 µM) |
| C=CCCCCCCCCc1nc2cc([N+](=O)[O-])ccc2[nH]1 | 20 | 75 (≈ 249 µM) | 18 | 37.5 (≈ 124 µM) | 12 | 37.5 (≈ 124 µM) | 19 | 37.5 (≈ 124 µM) | 15 | 37.5 (≈ 124 µM) | 18 | 37.5 (≈ 124 µM) | 10 | 75 (≈ 249 µM) | 22 | 150 (≈ 498 µM) | 8 | 37.5 (≈ 124 µM) |
| CCCCC/C=C\CC[C@H](O)CCCCCCCc1nc2cc(Cl)ccc2[nH]1 | 19 | 37.5 (≈ 92.6 µM) | 19 | 37.5 (≈ 92.6 µM) | 17 | 37.5 (≈ 92.6 µM) | 20 | 75 (≈ 185 µM) | 14 | 37.5 (≈ 92.6 µM) | 18 | 37.5 (≈ 92.6 µM) | 14 | 75 (≈ 185 µM) | 21 | 37.5 (≈ 92.6 µM) | 8 | 37.5 (≈ 92.6 µM) |
| CCCCCC[C@@H](O)C/C=C\CCCCCCCc1nc2cc(Cl)ccc2[nH]1 | 18 | 75 (≈ 185 µM) | 19 | 37.5 (≈ 92.6 µM) | 17 | 37.5 (≈ 92.6 µM) | 19 | 75 (≈ 185 µM) | 14 | 37.5 (≈ 92.6 µM) | 18 | 37.5 (≈ 92.6 µM) | 14 | 75 (≈ 185 µM) | 21 | 37.5 (≈ 92.6 µM) | 9 | 37.5 (≈ 92.6 µM) |

Source: ChEMBL document CHEMBL1137675, “Convenient one-pot synthesis of novel 2-substituted benzimidazoles, tetrahydrobenzimidazoles and imidazoles and evaluation of their in vitro antibacterial and antifungal activities” (2009)
